Active and inactive are the calls of the source. No cut-off for these calls is given here.
Assays:
[1] = tested on: Pseudomonas aeruginosa PAO1; test: Inhibition of PqsR in Pseudomonas aeruginosa PAO1 harboring GFP fused pqsA at 125 ug/ml measured every 15 mins for 6 to 8 hrs by reporter assay relative to control; details: dose 125.0 µg/ml, time 6-8 hrs
Method in brief: (§1)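 PAO1 carrying PqsR-regulated pqsA promoter–gfp fusion; overnight culture in Mueller Hinton broth exposed to serially diluted compounds (40 mM DMSO stocks, diluted in medium) at 37 °C with intermittent shaking. GFP fluorescence and OD600 read every 15 min for at least 6–8 h; fluorescence normalised to OD600. Negative control: medium with 1.25% DMSO. Run in triplicate.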

[2] = Inhibition of PqsR in Pseudomonas aeruginosa PAO1 harboring GFP fused pqsA measured every 15 mins for 6 to 8 hrs by reporter assay; method in brief: as §1
Pseudomonas aeruginosa [3] = test: Antibiofilm activity against Pseudomonas aeruginosa ATCC 25619 assessed as decrease in bacterial co-aggregation at 150 to 400 uM measured after 24 hrs by phase contrast microscopic analysis; format: functional, organism-based; details: dose 150-400 µM
Method in brief: (§2)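 Overnight TSB cultures resuspended to OD600 0.1 ± 0.02 in TSB. Biofilms grown 24 h at 37 °C, 100 rpm with compound at 250 µM or DMSO control. Washed twice with PBS to remove loosely adhered cells. Imaged by phase contrast microscopy to assess biofilm morphology and aggregation.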

Pseudomonas aeruginosa [4] = test: Antibiofilm activity against Pseudomonas aeruginosa PAO1 assessed as decrease in bacterial co-aggregation at 150 to 400 uM measured after 24 hrs by phase contrast microscopic analysis; format: functional, organism-based; details: dose 150-400 µM; method in brief: as §2
Pseudomonas aeruginosa [5] = test: Antibiofilm activity against Pseudomonas aeruginosa ATCC 25619 assessed as decrease in bacterial co-aggregation at 150 to 400 uM measured […] by microscopic analysis (reference value: 23 %); format: functional; set-up: scale not given: the % may be the effect or the level left; details: dose 150-400 µM
Pseudomonas aeruginosa [6] = test: Antibiofilm activity against Pseudomonas aeruginosa PAO1 assessed as decrease in bacterial co-aggregation at 150 to 400 uM measured […] by microscopic analysis (reference value: 26 %); format: functional; set-up: scale not given: the % may be the effect or the level left; details: dose 150-400 µM
Pseudomonas aeruginosa [7] = test: Antibiofilm activity against Pseudomonas aeruginosa ATCC 25619 assessed as reduction in biomass at 250 to 400 uM measured after 48 hrs by crystal violet staining based assay relative to control; format: functional; details: dose 250-400 µM
Method in brief: (§3)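 Biofilms started from TSB-grown cultures at OD600 0.1 ± 0.02 with compound (250 and 400 µM) or DMSO control. Incubated 48 h at 37 °C, 100 rpm, then washed with PBS. Stained with 0.1% (w/v) crystal violet for 1 h at 37 °C, 150 rpm, washed three times and dried. Dye dissolved in 80% ethanol and read at OD550. Biomass expressed as % decrease versus DMSO control, set at 100%.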

Pseudomonas aeruginosa [8] = test: Antibiofilm activity against Pseudomonas aeruginosa PAO1 assessed as reduction in biomass at 250 to 400 uM measured after 48 hrs by crystal violet staining based assay relative to control; format: functional; details: dose 250-400 µM; method in brief: as §3
[9] = Inhibition of planktonic growth of Pseudomonas aeruginosa PAO1 up to 125 ug/ml incubated for 24 hrs; details: dose <=125 µg/ml
Method in brief: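 PAO1 at 5×10^5 CFU/mL in MHB. Compound added from 10 mg/mL DMSO stock, up to 125 µg/mL final. Incubated 24 h at 37 °C with intermittent agitation, OD600 read every 15 min. DMSO (1.25%) as control. One experiment per compound with three technical replicates.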

Row | SMILES | inhibition [1] | further results
1 | CCCS/C=C1\NC(=O)C=C1c1ccccc1 | 20% | –
2 | O=C1C=C(c2ccc(Cl)cc2)/C(=C/Sc2ccccn2)N1 | 18% | –
3 | CCCS/C=C1\NC(=O)C=C1c1ccc(Br)cc1 | 62% | IC50 [2]: 100 µM; Activity (Pseudomonas aeruginosa [3]): Active; Activity (Pseudomonas aeruginosa [4]): Active; Activity (Pseudomonas aeruginosa [5]): 11%; Activity (Pseudomonas aeruginosa [6]): 13%; inhibition (INH) (Pseudomonas aeruginosa [7]): 20%; inhibition (INH) (Pseudomonas aeruginosa [8]): 20%; growth inhibition (GI) [9]: Non-Toxic
4 | O=C1C=C(c2ccccc2)/C(=C/Sc2ccccn2)N1 | 53% | –
5 | O=C1C=C(c2ccc(Br)cc2)/C(=C/Sc2ccc(Cl)cc2)N1 | 33% | –
6 | O=C1C=C(c2ccccc2F)/C(=C/Sc2ccccc2)N1 | 42% | –
7 | O=C1C=C(c2ccc(Br)cc2)/C(=C/Sc2ccccc2)N1 | 52% | –
8 | O=C1C=C(c2ccc(F)cc2)/C(=C/Sc2ccc(Cl)cc2)N1 | 46% | –
9 | CCCS/C=C1\NC(=O)C=C1c1ccccc1F | 7% | –
10 | O=C1C=C(c2ccc(F)cc2)/C(=C/Sc2ccccn2)N1 | 63% | IC50 [2]: 32 µM; Activity (Pseudomonas aeruginosa [3]): Active; Activity (Pseudomonas aeruginosa [4]): Active; Activity (Pseudomonas aeruginosa [5]): 11%; Activity (Pseudomonas aeruginosa [6]): 13%; inhibition (INH) (Pseudomonas aeruginosa [7]): 20%; inhibition (INH) (Pseudomonas aeruginosa [8]): 20%; growth inhibition (GI) [9]: Non-Toxic
11 | O=C1C=C(c2ccc(Cl)cc2)/C(=C/Sc2ccccc2)N1 | 45% | –
12 | O=C1C=C(c2ccc(F)cc2)/C(=C/Sc2ccccc2)N1 | 45% | –
13 | O=C1C=C(c2ccc(Cl)cc2)/C(=C/Sc2ccc(Cl)cc2)N1 | 36% | –
14 | CCCS/C=C1\NC(=O)C=C1c1ccc(Cl)cc1 | 59% | IC50 [2]: 90 µM
15 | O=C1C=C(c2ccccc2)/C(=C/Sc2ccc(Cl)cc2)N1 | 43% | –
16 | O=C1C=C(c2ccccc2F)/C(=C/Sc2ccccn2)N1 | 40% | –
17 | O=C1C=C(c2ccc(Br)cc2)/C(=C/Sc2ccccn2)N1 | 20% | –
18 | O=C1C=C(c2cccc(F)c2)/C(=C/Sc2ccccn2)N1 | 47% | –
19 | O=C1C=C(c2ccccc2F)/C(=C/Sc2ccc(Cl)cc2)N1 | 55% | –
20 | O=C1C=C(c2ccccc2)/C(=C/Sc2ccccc2)N1 | 52% | –

From ChEMBL document CHEMBL4680345, “Thioether-linked dihydropyrrol-2-one analogues as PqsR antagonists against antibiotic resistant Pseudomonas aeruginosa” (Bioorg Med Chem, 2021)
